# Results taken from ChEMBL document CHEMBL1131628 (J Med Chem, 1998).
# Values joined by “and” are separate entries in the source; they are usually repeats but may differ in a detail not shown here. Equal entries are not always repeated.
# What was measured:
# [1] = molecular target: T1, Endothelin-1 receptor (Rattus norvegicus, UniProt P26684); test: Binding affinity for endothelin A receptor by measuring its ability to displace [125I]ET1 from prolactin secreting rat pituitary cells(MMQ); type: cell-based, Pituitary gland cell
# T1 sequence (P26684 whole entry): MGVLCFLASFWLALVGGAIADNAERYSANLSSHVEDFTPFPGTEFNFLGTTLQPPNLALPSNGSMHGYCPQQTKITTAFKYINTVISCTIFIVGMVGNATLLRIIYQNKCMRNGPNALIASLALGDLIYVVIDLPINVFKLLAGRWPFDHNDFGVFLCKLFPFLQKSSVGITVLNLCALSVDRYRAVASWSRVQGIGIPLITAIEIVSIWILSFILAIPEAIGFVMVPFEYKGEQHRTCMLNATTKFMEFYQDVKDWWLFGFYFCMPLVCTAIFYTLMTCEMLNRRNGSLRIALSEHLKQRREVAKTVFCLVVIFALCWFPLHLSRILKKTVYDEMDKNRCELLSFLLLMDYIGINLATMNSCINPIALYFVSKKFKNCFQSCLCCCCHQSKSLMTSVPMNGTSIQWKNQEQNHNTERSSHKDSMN
# [2] = molecular target: T2, Endothelin receptor type B (Homo sapiens, UniProt P24530); test: Tested for binding affinity for human Endothelin B receptor by measuring its ability to displace [125I]ET-3 from chinese hamster ovary cells(CHO); type: cell-based
# T2 sequence (P24530 whole entry): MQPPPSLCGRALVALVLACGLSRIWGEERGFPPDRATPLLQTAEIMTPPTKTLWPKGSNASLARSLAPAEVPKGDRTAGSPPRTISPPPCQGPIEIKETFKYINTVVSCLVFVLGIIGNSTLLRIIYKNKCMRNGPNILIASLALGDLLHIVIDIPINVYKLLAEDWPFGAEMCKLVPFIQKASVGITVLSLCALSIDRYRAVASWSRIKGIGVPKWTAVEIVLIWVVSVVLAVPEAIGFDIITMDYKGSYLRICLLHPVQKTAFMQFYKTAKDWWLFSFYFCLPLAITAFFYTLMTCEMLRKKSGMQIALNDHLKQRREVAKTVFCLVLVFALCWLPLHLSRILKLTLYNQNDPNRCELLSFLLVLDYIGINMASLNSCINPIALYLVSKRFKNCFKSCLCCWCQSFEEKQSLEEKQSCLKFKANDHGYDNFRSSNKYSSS
# [3] = Pharmacokinetic profile-half life was evaluated in rats upon intravenous administration; type: ADME, organism-based; conditions: rat, in vivo
# Outline: (§1)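 Male Sprague-Dawley rats, n = 4 per group, 10 mg/kg iv (jugular slow bolus) or oral gavage, 10 mg/mL in ethanol–propylene glycol–D5W (20:30:50) with 1 equiv NaOH. Tail-vein plasma taken 0.1 (iv only) to 12 h, assayed by HPLC after extraction. AUC by trapezoidal rule extrapolated to infinity; T1/2 from terminal rate constant; F as oral/iv AUC.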
# [4] = Pharmacokinetic profile Cmax was evaluated in rats; type: ADME, organism-based; conditions: rat, in vivo; outline: as §1
# [5] = Bioavailability in rat; type: ADME, organism-based; conditions: in vivo; outline: as §1
# [6] = Pharmacokinetic profile-half life was evaluated in rats upon oral administration; type: ADME, organism-based; conditions: rat, in vivo; outline: as §1
# [7] = Pharmacokinetic profile AUC was evaluated in rats; type: ADME, organism-based; set-up: concentration or dose not given beside the values; conditions: rat, in vivo; outline: as §1
# [8] = molecular target: T3, Endothelin-1 receptor (Homo sapiens, UniProt P25101); test: Tested for binding affinity for human Endothelin A receptor by measuring its ability to displace [125I]ET1 from chinese hamster ovary cells(CHO); type: cell-based
# T3 sequence (P25101 whole entry): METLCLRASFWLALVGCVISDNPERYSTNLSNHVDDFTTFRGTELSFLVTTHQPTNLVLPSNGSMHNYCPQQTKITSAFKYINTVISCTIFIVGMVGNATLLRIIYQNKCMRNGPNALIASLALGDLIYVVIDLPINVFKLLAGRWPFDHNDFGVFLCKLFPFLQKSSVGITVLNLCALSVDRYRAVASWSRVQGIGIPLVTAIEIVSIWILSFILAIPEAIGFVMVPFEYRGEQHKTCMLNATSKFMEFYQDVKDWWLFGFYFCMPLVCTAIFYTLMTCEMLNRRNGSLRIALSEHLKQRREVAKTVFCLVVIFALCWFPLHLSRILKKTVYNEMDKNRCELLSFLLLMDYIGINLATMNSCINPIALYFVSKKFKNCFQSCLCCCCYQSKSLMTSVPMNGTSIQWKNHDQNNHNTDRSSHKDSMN
Structure (SMILES),IC50 [1],also measured
CCCCN(CCCC)C(=O)CN1C[C@H](c2ccc3c(c2)OCO3)[C@@H](C(=O)O)[C@@H]1CCc1cccn1C,2.5 nM,–
CCCCC[C@H]1[C@H](C(=O)O)[C@@H](c2ccc3c(c2)OCO3)CN1CC(=O)N(CCCC)CCCC,2.5 nM,–
CCCCN(CCCC)C(=O)CN1C[C@H](c2ccc3c(c2)OCO3)[C@@H](C(=O)O)[C@@H]1CCC1CCOCC1,10 nM,–
CCCCN(CCCC)C(=O)CN1C[C@H](c2ccc3c(c2)OCO3)[C@@H](C(=O)O)[C@@H]1CCN1CCCCC1=O,2 nM,–
CCCCN(CCCC)C(=O)CN1C[C@H](c2ccc3c(c2)OCO3)[C@@H](C(=O)O)[C@@H]1CCc1ccccn1,0.38 nM and 0.72 nM,IC50 [2]: 32000 nM; half-life [3]: 2.8 h; Cmax [4]: 580 ng/mL; bioavailability [5]: 21.1%; half-life [6]: 8.8 h; AUC [7]: 780 ng·h/mL; IC50 [8]: 0.29 nM
C/C=C\C(C)(C)C[C@H]1[C@H](C(=O)O)[C@@H](c2cc(OC)c3c(c2)OCO3)CN1CC(=O)N(CCCC)CCCC,0.41 nM,IC50 [2]: 39700 nM; half-life [3]: 1.5 h; Cmax [4]: 660 ng/mL; bioavailability [5]: 27.8%; half-life [6]: 3.94 h; AUC [7]: 2090 ng·h/mL; IC50 [8]: 0.29 nM
CCCCN(CCCC)C(=O)CN1C[C@H](c2ccc3c(c2)OCO3)[C@@H](C(=O)O)[C@@H]1CCN1CCCC1=O,0.42 nM,IC50 [2]: 18000 nM; half-life [3]: 1.4 h; Cmax [4]: 16 ng/mL; bioavailability [5]: 0.3%; AUC [7]: 9 ng·h/mL; IC50 [8]: 0.17 nM
C=CCCC[C@H]1[C@H](C(=O)O)[C@@H](c2ccc3c(c2)OCO3)CN1CC(=O)N(CCCC)CCCC,9.9 nM,–
CCCCN(CCCC)C(=O)CN1C[C@H](c2ccc3c(c2)OCO3)[C@@H](C(=O)O)[C@@H]1CCn1ccccc1=O,2.2 nM,–
C/C=C(\C)CC[C@H]1[C@H](C(=O)O)[C@@H](c2ccc3c(c2)OCO3)CN1CC(=O)N(CCCC)CCCC,3.3 nM,–
CCCCN(CCCC)C(=O)CN1C[C@H](c2ccc3c(c2)OCO3)[C@@H](C(=O)O)[C@@H]1CC(CCC)CCC,6 nM,–
C/C=C/CC[C@H]1[C@H](C(=O)O)[C@@H](c2ccc3c(c2)OCO3)CN1CC(=O)N(CCCC)CCCC,4.8 nM,–
CCCCN(CCCC)C(=O)CN1C[C@H](c2ccc3c(c2)OCO3)[C@@H](C(=O)O)[C@@H]1CC(C)(C)C1OCCO1,1.4 nM,–
CCCCN(CCCC)C(=O)CN1C[C@H](c2ccc3c(c2)OCO3)[C@@H](C(=O)O)[C@@H]1CCCCC(F)(F)F,4 nM,–
CCCCN(CCCC)C(=O)CN1C[C@H](c2ccc3c(c2)OCO3)[C@@H](C(=O)O)[C@@H]1CC(C)CCC (some centres undefined),3 nM,–
CCCCN(CCCC)C(=O)CN1C[C@H](c2ccc3c(c2)OCO3)[C@@H](C(=O)O)[C@@H]1CCC(CC)CC,22 nM,–
CCCCN(CCCC)C(=O)CN1C[C@H](c2ccc3c(c2)OCO3)[C@@H](C(=O)O)[C@@H]1CCC1OCCCO1,3.3 nM,–
CCCCN(CCCC)C(=O)CN1C[C@H](c2ccc3c(c2)OCO3)[C@@H](C(=O)O)[C@@H]1CCc1ccco1,2.7 nM,–
CCCCN(CCCC)C(=O)CN1C[C@H](c2ccc3c(c2)OCO3)[C@@H](C(=O)O)[C@@H]1CCc1nc(C)c(C)o1,1.05 nM,–
CCCCN(CCCC)C(=O)CN1C[C@H](c2ccc3c(c2)OCO3)[C@@H](C(=O)O)[C@@H]1CCC=C(C)C,1.3 nM,–

Structure (SMILES),IC50 [1],also measured
CCCCN(CCCC)C(=O)CN1C[C@H](c2ccc3c(c2)OCO3)[C@@H](C(=O)O)[C@@H]1CCC1OC(C)C(C)O1 (some centres undefined),13 nM,–
CCCCN(CCCC)C(=O)CN1C[C@H](c2ccc3c(c2)OCO3)[C@@H](C(=O)O)[C@@H]1CCC1CCCCO1 (some centres undefined),1.8 nM,–
C=C(C)CCC[C@H]1[C@H](C(=O)O)[C@@H](c2ccc3c(c2)OCO3)CN1CC(=O)N(CCCC)CCCC,5.2 nM,–
CCCCN(CCCC)C(=O)CN1C[C@H](c2ccc3c(c2)OCO3)[C@@H](C(=O)O)[C@@H]1CCC1CCCO1 (some centres undefined),12 nM,–
CCCCN(CCCC)C(=O)CN1C[C@H](c2ccc3c(c2)OCO3)[C@@H](C(=O)O)[C@@H]1CCn1cccn1,0.51 nM,IC50 [2]: 42000 nM; IC50 [8]: 1.06 nM
CCCCN(CCCC)C(=O)CN1C[C@H](c2ccc3c(c2)OCO3)[C@@H](C(=O)O)[C@@H]1CCCC(C)C,2.5 nM,–
CCCCN(CCCC)C(=O)CN1C[C@H](c2ccc3c(c2)OCO3)[C@@H](C(=O)O)[C@@H]1CCc1ncco1,2.4 nM,–
CCCCN(CCCC)C(=O)CN1C[C@H](c2ccc3c(c2)OCO3)[C@@H](C(=O)O)[C@@H]1CCN1C(=O)CCC1=O,5 nM,–
CCCCN(CCCC)C(=O)CN1C[C@H](c2ccc3c(c2)OCO3)[C@@H](C(=O)O)[C@@H]1CCCC1OCCO1,7 nM,–
CCCCN(CCCC)C(=O)CN1C[C@H](c2ccc3c(c2)OCO3)[C@@H](C(=O)O)[C@@H]1CCC=C1CC1,0.64 nM,–
CCCCN(CCCC)C(=O)CN1C[C@H](c2ccc3c(c2)OCO3)[C@@H](C(=O)O)[C@@H]1CCC(C)CC (some centres undefined),16 nM,–
C/C=C\C(C)(C)C[C@H]1[C@H](C(=O)O)[C@@H](c2ccc3c(c2)OCO3)CN1CC(=O)N(CCCC)CCCC,–,IC50 [2]: 92700 nM; half-life [3]: 1.6 h; Cmax [4]: 1490 ng/mL; bioavailability [5]: 32.2%; half-life [6]: 3.58 h; AUC [7]: 2620 ng·h/mL; IC50 [8]: 1 nM
CCCCN(CCCC)C(=O)CN1C[C@H](c2ccc3c(c2)OCO3)[C@@H](C(=O)O)[C@@H]1CCC1OCCO1,2.3 nM,–
CCCCN(CCCC)C(=O)CN1C[C@H](c2ccc3c(c2)OCO3)[C@@H](C(=O)O)[C@@H]1CC(C)(C)C=C(C)C,2.7 nM,–
CCCCN(CCCC)C(=O)CN1C[C@H](c2ccc3c(c2)OCO3)[C@@H](C(=O)O)[C@@H]1CCc1ccoc1,2.2 nM,–
C/C=C\CC[C@H]1[C@H](C(=O)O)[C@@H](c2ccc3c(c2)OCO3)CN1CC(=O)N(CCCC)CCCC,0.78 nM,–
CCCCN(CCCC)C(=O)CN1C[C@H](c2ccc3c(c2)OCO3)[C@@H](C(=O)O)[C@@H]1CC/C=C(/C)CC,0.86 nM,–
CCCCN(CCCC)C(=O)CN1C[C@H](c2ccc3c(c2)OCO3)[C@@H](C(=O)O)[C@@H]1CCC1SCCS1,4.5 nM,–
CCCOc1ccc2c(c1)[C@@H](c1ccc(OC)cc1OCCO)[C@H](C(=O)O)[C@H]2c1ccc2c(c1)OCO2,–,half-life [3]: 3.3 h; bioavailability [5]: 66%
CCCCN(CCCC)C(=O)CN1C[C@H](c2cc(OC)c3c(c2)OCO3)[C@@H](C(=O)O)[C@@H]1CC(C)(C)CCC [ABT-546],0.56 nM,half-life [3]: 1.6 h; Cmax [4]: 1690 ng/mL; bioavailability [5]: 47.7%; half-life [6]: 2.5 h; AUC [7]: 3270 ng·h/mL
